Experimental data collected from several papers.
Each line is one published result; the experiments were not run side by side.
Target: Serine/threonine-protein kinase haspin (HASPIN, Homo sapiens, UniProt Q8TF76)
Residues used in one study (Q8TF76 1-798): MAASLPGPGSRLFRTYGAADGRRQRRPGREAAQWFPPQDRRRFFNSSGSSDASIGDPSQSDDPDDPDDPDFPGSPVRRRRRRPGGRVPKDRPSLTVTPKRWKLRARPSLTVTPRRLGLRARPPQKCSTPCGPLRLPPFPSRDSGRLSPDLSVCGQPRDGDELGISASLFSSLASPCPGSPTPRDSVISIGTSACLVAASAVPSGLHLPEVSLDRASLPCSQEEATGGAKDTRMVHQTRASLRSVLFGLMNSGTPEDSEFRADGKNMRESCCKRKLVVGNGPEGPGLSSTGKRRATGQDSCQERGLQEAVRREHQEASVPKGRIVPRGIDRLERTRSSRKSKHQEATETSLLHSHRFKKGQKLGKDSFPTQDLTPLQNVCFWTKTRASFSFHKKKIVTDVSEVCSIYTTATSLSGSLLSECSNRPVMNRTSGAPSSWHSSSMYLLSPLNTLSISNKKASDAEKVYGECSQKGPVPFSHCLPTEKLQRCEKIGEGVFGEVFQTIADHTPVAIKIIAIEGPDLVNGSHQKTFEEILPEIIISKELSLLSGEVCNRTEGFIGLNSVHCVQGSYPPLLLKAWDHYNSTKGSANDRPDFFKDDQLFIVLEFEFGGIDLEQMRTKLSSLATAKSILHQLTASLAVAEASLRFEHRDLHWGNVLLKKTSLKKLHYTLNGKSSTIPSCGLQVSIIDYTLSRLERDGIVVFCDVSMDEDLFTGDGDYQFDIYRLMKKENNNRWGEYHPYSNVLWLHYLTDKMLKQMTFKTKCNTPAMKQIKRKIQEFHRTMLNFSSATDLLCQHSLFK

C[C@H](NC(=O)c1cnc2n1[C@](C)(Cc1ccc(C#N)cc1)C(=O)N2c1cc(Cl)c(F)c(Cl)c1)C(=O)NC1(c2ccccn2)CC1 — remaining binding (cell-free assay; competition with immobilised ligand; 1 µM): 100%
CN(C)c1ncc(F)c(-c2cnn3ncccc23)n1 — remaining binding (binding; 1 µM): 37%
Nc1ncc2c(n1)-c1c([nH]c3ccc(C#CC4CC4)cc13)CCCC2 — remaining binding (binding; competition with immobilised ligand; 1 µM): 100%
O=C(Nc1cnc(Oc2ccc(F)cc2)nc1)N1CCc2ncccc2[C@@H]1c1ccc(F)cc1 — remaining binding (cell-free assay; competition with immobilised ligand; 1 µM): 93%
C=CC(=O)N1CCC(C(=O)NCC(=O)N2CCN(c3nc(-c4cnc(N)nc4C(F)F)nc(N4CCOCC4)n3)CC2)CC1 — remaining binding (binding; competition with immobilised ligand; 1 µM): 75%
CSc1cccnc1N1CCN(Cc2nc3ccccc3[nH]2)CC1 — remaining binding (cell-free assay; competition with immobilised ligand; 1 µM): 100%
N[C@H]1CCN(c2nccc(-c3cnn4ncccc34)n2)C1 — remaining binding (binding; 1 µM): 0.4%
COc1cnc(Nc2cccc(S(N)(=O)=O)c2)nc1N1CCN(c2ccccc2)CC1 — remaining binding (binding; competition with immobilised ligand; 1 µM): 82%
F[C@@H]1CCN(c2nccc(-c3cnn4ncccc34)n2)C1 — remaining binding (binding; 1 µM): 15%
O=C(NCCCN1CCOCC1)c1ccc(Nc2ncc(Cl)c(-c3ccc(Cl)s3)n2)cc1 — remaining binding (binding; competition with immobilised ligand; 1 µM): 51%
COc1cnc(Nc2cccc(S(N)(=O)=O)c2)nc1N1CCN(c2ccccc2)C(=O)C1 — remaining binding (binding; competition with immobilised ligand; 1 µM): 89%
c1cnn2ncc(-c3ccnc(N4CCC45COC5)n3)c2c1 — remaining binding (binding; 1 µM): 0.6%
O=C(NCCCN1CCOCC1)c1ccc(Nc2nccc(-c3cc4ccccc4s3)n2)cc1 — remaining binding (binding; competition with immobilised ligand; 1 µM): 80%
O=C1NC(c2ccccn2)Sc2ccccc21 (stereo not shown) — remaining binding (cell-free assay; competition with immobilised ligand; 1 µM): 100%
C[C@@H]1CCN(c2nccc(-c3cnn4ncccc34)n2)C1 — remaining binding (binding; 1 µM): 2%
C[C@@H](c1ccc(-n2cnc3c(N)ncnc32)cc1)N1CCc2nn(C)c(Cc3ccccc3)c2C1=O — remaining binding (binding; competition with immobilised ligand; 0.1 µM): 79%
C[C@H](c1ccnc(Nc2nc3ccc(-c4cc(N(C)C)ncn4)cc3[nH]2)c1)N1CCN(C(=O)CC(F)(F)F)CC1 — remaining binding (cell-free assay; competition with immobilised ligand; 0.1 µM): 100%
O=C(c1ccc(Nc2ncc(Cl)c(-c3cc4ccccc4s3)n2)cc1)N1CCC(N2CCCC2)CC1 — remaining binding (binding; competition with immobilised ligand; 1 µM): 67%
NS(=O)(=O)c1cc(NC(=O)Cc2ccccc2)ccc1Oc1cccc(Cl)c1 — remaining binding (cell-free assay; competition with immobilised ligand; 1 µM): 100%
O=C(NCC1CCOCC1)c1n[nH]cc1NC(=O)c1c(F)cccc1F — remaining binding (binding; competition with immobilised ligand; 1 µM): 88%
CC1CCCN1c1nccc(-c2cnn3ncccc23)n1 (stereo not shown) — remaining binding (binding; 1 µM): 21%
COc1ccc2cc(OCC3(C(=O)O)CN(C(=O)c4ccc(F)cc4)C3)ccc2c1 — remaining binding (cell-free assay; competition with immobilised ligand; 1 µM): 100%
